Assay results from different studies.
Each line is one published result; the experiments were not run side by side.
Target: Serine/threonine-protein kinase LATS1 (LATS1, Homo sapiens, UniProt O95835)
Residues used in one study (O95835 1-1130): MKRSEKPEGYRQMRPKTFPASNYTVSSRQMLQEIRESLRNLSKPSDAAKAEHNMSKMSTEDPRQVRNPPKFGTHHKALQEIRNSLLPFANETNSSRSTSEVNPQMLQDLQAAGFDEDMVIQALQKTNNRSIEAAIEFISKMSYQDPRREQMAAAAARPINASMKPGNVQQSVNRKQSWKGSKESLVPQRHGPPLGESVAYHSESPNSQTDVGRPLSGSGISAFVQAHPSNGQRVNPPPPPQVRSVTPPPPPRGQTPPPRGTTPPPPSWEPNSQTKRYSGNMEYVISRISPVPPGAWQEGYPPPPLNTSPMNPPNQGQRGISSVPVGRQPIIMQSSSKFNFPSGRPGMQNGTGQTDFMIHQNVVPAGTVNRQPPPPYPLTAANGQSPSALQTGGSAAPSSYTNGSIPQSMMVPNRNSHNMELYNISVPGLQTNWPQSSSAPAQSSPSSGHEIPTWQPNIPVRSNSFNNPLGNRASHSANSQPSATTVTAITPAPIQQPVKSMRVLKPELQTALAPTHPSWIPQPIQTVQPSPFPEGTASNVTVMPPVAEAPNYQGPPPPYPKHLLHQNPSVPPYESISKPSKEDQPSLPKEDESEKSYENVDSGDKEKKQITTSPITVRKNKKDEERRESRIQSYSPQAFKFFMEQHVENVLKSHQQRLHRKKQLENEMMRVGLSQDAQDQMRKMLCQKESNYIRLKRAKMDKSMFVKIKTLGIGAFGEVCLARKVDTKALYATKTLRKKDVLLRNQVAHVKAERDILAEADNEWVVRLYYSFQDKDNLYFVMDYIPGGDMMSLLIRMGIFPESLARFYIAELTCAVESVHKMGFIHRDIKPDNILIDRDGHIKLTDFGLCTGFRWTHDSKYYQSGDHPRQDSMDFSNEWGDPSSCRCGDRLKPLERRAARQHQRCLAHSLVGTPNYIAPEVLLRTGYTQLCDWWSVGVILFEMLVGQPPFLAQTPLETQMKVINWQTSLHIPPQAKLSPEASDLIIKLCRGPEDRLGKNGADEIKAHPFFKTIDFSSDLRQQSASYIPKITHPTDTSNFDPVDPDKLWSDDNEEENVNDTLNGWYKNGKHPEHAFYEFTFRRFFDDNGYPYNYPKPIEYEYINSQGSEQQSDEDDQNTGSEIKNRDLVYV

CC1CCCN1c1nccc(-c2cnn3ncccc23)n1 (stereo not shown) — remaining binding (binding; 1 µM): 100%
Cc1sc(C(=O)NC2COC2)cc1-n1cc(NC(=O)Nc2c(F)cccc2Cl)cn1 — remaining activity (enzyme activity; inhibitor; 10 µM): 97.2%
Nc1ncnc2occ(-c3ccc(NC(=O)Nc4cc(C(F)(F)F)ccc4F)cc3)c12 — remaining signal (cell-free assay; inhibitor; 20 µM): 33%
O=C(NC[C@@H]1[C@H]2CN(C(=O)OCc3cc(C(F)(F)F)cc(C(F)(F)F)c3)C[C@@H]12)c1ccc2[nH]nnc2c1 — remaining binding (cell-free assay; competition with immobilised ligand; 1 µM): 96%
Cc1ccc(C(=O)Nc2ccc(CN3CCN(C)CC3)c(C(F)(F)F)c2)cc1C#Cc1cnc2cccnn12 — remaining activity (enzyme activity; inhibitor; 23.5 nM): 93%
O=C(Nc1cnn(-c2csc(C(=O)NC3COC3)c2)c1)Nc1ccccc1Cl — remaining activity (enzyme activity; inhibitor; 5 µM): 106%
CC(C)(O)[C@H]1CC[C@H](Nc2ccc3ncc(-c4cccc(C(F)(F)F)c4)n3n2)CC1 — remaining activity (enzyme activity; inhibitor; 1 µM): 96.1%
COc1cccc2c(NCc3ccccc3)nc(-n3c(N)nc4ccccc43)nc12 — inhibition (target engagement in cells; inhibitor; chemoproteomics; 20 mM): -30.5%
CN1CCN(c2cnc3c(C4CCN(C(=O)c5ccc(OC(F)(F)F)cc5N)CC4)ncnc3c2)CC1 — remaining binding (cell-free assay; competition with immobilised ligand; 1 µM): 81%
CCCCNc1ncc2c(-c3ccc(F)cc3)nn(C[C@H]3CC[C@H](N)CC3)c2n1 — inhibition (target engagement in cells; inhibitor; chemoproteomics; 20 mM): 7.3%
Cn1cnc(Br)c1C1=CN(c2ncnc3[nH]cnc23)CCS1 — inhibition (enzyme activity; inhibitor; radiometric; 50 nM): 51.5%
CC(=O)N1CCC(c2ccc(C(=O)NC(=N)N)cc2C(F)(F)F)CC1 — remaining binding (cell-free assay; competition with immobilised ligand; 1 µM): 72%
COc1cc(-c2cc(-c3ccc(N4CCNCC4)cc3)cnc2C)cc(OC)c1OC — inhibition (enzyme activity; inhibitor; 1 µM): 7%
